# Source: PubChem
# Many of the other results were omitted from the sample, so hits are more common in it than they were.
# CHOP UPR activ: activators of apoptotic arm of unfolded protein response (CHOP); activation, % at 10 µM; 330,000 tested, 0.34% active; CHO-CHOP luciferase reporter, UPR activation, luminescence; percent of tunicamycin response over DMSO baseline;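 active = at 10 µM dose, activation of 40% or more, normalized to positive control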;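 note: 100% = tunicamycin at 10 µg/mL and 0% = DMSO alone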
#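 Assay system: CHO cells with stable CHOP pathway luciferase reporter; Buffer or medium: F12 plus 10% serum; Times: 16-18 h cell attachment, then 6 h compound exposure, 37 °C; Signal: luciferase luminescence; Read-out basis: percent activation relative to tunicamycin control; Control set: tunicamycin high control, DMSO low control.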
# CTSL1 counter: cathepsin L1 inhibition, PFM18AAP counter-screen. inhibition, % at 5.96 µM. 300,000 tested, 0.49% active. recombinant F. hepatica cathepsin L1, Z-Leu-Arg-MCA fluorescence;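 active = inhibition above the mean of all tested compounds plus 3 SD, set per screening campaign, cut at about 17% in these data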;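 note: 0% = plate median of test compound wells and 100% = 1 µM Z-Phe-Ala-diazomethylketone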
# CHOP inhibitor: blocks CHOP induction under ER stress; inhibition, % at 10 µM; CHO-K1 CHOP-promoter luciferase, tunicamycin-induced, 15-18 h; 220,000 tested, 3.8% active; AID 2732;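 active = compounds that reduced the stress-induced luciferase reporter signal by more than about 70% of percent inhibition, limit read from the data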;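 note: 0% = tunicamycin plus vehicle and 100% = wells without tunicamycin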
# UCH37 DUB inh: human UCH37 deubiquitinating enzyme inhibition; 330,000 tested, 0.33% active; inhibition, % (test concentration not listed); purified proteasome/UCH37, Ub-AMC cleavage fluorescence;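 active = mean inhibition over replicate wells above about 20%, limit read from the data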;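 note: 0% = compound-free wells with enzyme and 100% = wells lacking proteasome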
# Target sequence (Q9Y5K5 whole entry, looked up): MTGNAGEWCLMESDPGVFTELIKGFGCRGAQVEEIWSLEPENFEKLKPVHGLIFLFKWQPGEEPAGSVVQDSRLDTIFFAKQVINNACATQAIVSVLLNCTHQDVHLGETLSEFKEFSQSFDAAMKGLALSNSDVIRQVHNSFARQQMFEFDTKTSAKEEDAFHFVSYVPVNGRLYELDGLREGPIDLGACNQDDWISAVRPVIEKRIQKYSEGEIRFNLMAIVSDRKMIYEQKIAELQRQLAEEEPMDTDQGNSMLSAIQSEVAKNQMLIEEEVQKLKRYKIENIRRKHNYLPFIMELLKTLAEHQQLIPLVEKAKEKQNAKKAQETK
#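 system = Proteasome-associated human UCH37 deubiquitinase | amount = 0.15 nM proteasome as dispensed | medium = pH 7.4 Tris-HCl (50 mM) with ovalbumin, ATP-MgCl2, DTT | incubation = 30 min preincubation with enzyme, 25 min cleavage at room temperature | detection = AMC fluorescence 355/460 nm | read-out basis = percent inhibition | controls = no-proteasome and no-compound wells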
# XBP1 UPR activ: activators of adaptive arm of unfolded protein response (XBP1); activation, % at 20 µM; AID 463104; 330,000 tested, 0.33% active; CHO-XBP1 luciferase reporter, IRE1-XBP1 UPR activation, luminescence; percent of tunicamycin response, DMSO as zero;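 active = versus positive control, 20 µM dose yields 30% or more activation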;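 note: 100% = tunicamycin at 10 µg/mL and 0% = DMSO only wells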
#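 Assay system: CHO-XBP1 luciferase reporter cells; Schedule: 6 h treatment, 37 °C; Detection: glow luminescence from Steady-Glo reagent; Benchmarks: high control tunicamycin 10 µg/mL final, low control DMSO vehicle only.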
# * hit, by the source's call; i = inactive; x = not tested or not shown; ! = not active in a repeat.
SMILES,CHOP UPR activ,CTSL1 counter,CHOP inhibitor,UCH37 DUB inh,XBP1 UPR activ
NC(=O)NC(=O)CSc1nc(-c2ccccc2)c(-c2ccccc2)n1CC1CCCO1 (stereo unspecified),-1.4,19.9*,-21.2,3.7,-1.5
Cc1ccc(S(=O)(=O)N2CCOC2CNC(=O)C(=O)NCCc2c[nH]c3ccccc23)cc1 (stereo unspecified),-1.3,-0.6,37.5,29.0*,-3.2
FC(F)(F)c1ccc(N2CCN(c3ncnc4c3nnn4Cc3ccccc3)CC2)nc1,2.4,-1.4,90.6*,-0.9,4.6
Cc1ccc(S(=O)(=O)NN=Cc2ccc(OCC(=O)NC(C)C)cc2)cc1,x,x,x,28.0*,x
CCOC(=O)N1CCC(NC(=O)CCS(=O)(=O)c2ccc3c(c2)CCN3C(=O)CC)CC1,2.6,2.2,13.0,-1.1,-2.8
Cn1c(C(=O)N2CCN(c3ccc(Cl)cc3)CC2)cc2c(=O)[nH]c3ccccc3c21,0.4,-2.0,9.7,-1.8,1.8
CCc1ccc(C(=O)NN=Cc2cccc3ccccc23)nc1,x,x,x,-0.1,x
COc1cc(/C=C2\CCC(C3CCCC3)C2=O)cc(OC)c1OC (stereo unspecified),7.2,27.4*,x,3.9,-0.1
COc1c(O)ccc(C=NNC(=O)c2ccc3c(c2)OCO3)c1[N+](=O)[O-],x,x,x,7.3,x
Cc1cccc(OCC(=O)Nc2ccc3c4c(cccc24)CC3)c1C,3.1,1.9,-31.1,1.1,3.3
Cc1ccc(NC(=O)CSc2nnc(CNC(=O)C34CC5CC(CC(C5)C3)C4)n2-c2ccc(F)cc2)cc1,1.8,1.2,79.2*,3.6,-1.9
CCOC(=O)c1nc2sc(C)c(C)c2c(=O)[nH]1,6.3,3.8,2.6,i,-2.9
Cc1ccc(C)c(OCC(=O)NN=Cc2c(C)nn(-c3ccccc3)c2Cl)c1,x,x,x,4.3,x
CCC(=O)Nc1cccc(NC(=S)NC(=O)c2cc3ccccc3o2)c1,1.2,-1.5,94.1*,x,-4.5
CCCCCC(=O)N/N=C(\C)c1ccc(N2CCCCC2)cc1,1.5,0.6,76.1*,x,-0.7
CN(C)S(=O)(=O)c1cccc(NC(=S)NCCCn2ccnc2)c1,-2.3,17.4*,6.3,1.4,0.0
O=CNn1cnc2c(oc3nc(-c4ccccc4)cc(-c4ccco4)c32)c1=O,1.5,-0.1,85.3*,-438.7,7.3
O=C(Nc1ccc2c(c1)OCO2)N1CCN(c2ccc(F)cc2)CC1,0.3,0.9,78.4*,0.0,-0.6
CN(C(=O)CSc1nnc(Cc2ccccc2F)n1N)C1CCS(=O)(=O)C1 (stereo unspecified),-1.0,-1.7,52.0,1.0,0.8
COc1cccc(C=NNc2nc(Nc3ccccc3)nc(-n3nc(C)cc3C)n2)c1O,x,x,x,2.3,x
O=C(COC(=O)c1cc(-c2ccc(Cl)s2)nc2ccccc12)NCc1ccco1,0.9,1.9,81.4*,-91.8,-3.9
O=C(CNS(=O)(=O)c1ccc(F)cc1)N1CCN(c2ccccc2)CC1,2.5,-1.1,80.2*,1.0,-3.3
COC(=O)c1cccc2c1-c1ccccc1/C2=N/O,-0.8,3.3,86.6*,x,2.4
CCCNC(=O)c1c(N)n(-c2cccc(OC)c2)c2nc3ccccc3nc12,-0.4,4.8,88.8*,-425.3,0.4
Cc1cc(C)n2nc(CC(=O)NNC(=O)c3ccc(N(C)C)cc3)nc2n1,-1.2,36.3*,x,4.8,-4.5
SMILES,CHOP UPR activ,CTSL1 counter,CHOP inhibitor,UCH37 DUB inh,XBP1 UPR activ
Cc1ccc(Cl)cc1NC(=S)N(Cc1cccs1)C1CCCC1,0.5,-2.4,81.9*,5.4,-2.7
NC(=O)OCC(COC(N)=O)c1ccccc1,0.7,3.3,97.0*!,3.0,-6.8
O=C(NN=Cc1ccc(OCc2cnc(Cl)s2)cc1)c1ccncc1,x,x,x,-2.2,x
O=C(N/N=C/c1cccc(Oc2ccccc2)c1)c1ccccc1Br,-1.5,2.5,84.1*,x,-0.4
Cc1ccccc1Nc1c([N+](=O)[O-])ccc2c1=NC1(CCCCC1)N=2,1.3,-0.3,75.7*,6.9,-0.4
COc1ccc(NC(=O)c2sc3nc(N4CCOCC4)c4c(c3c2N)CC(C)(C)OC4)cc1,4.2,5.7,x,i,-5.1
Cc1cccc(C=NNC(=O)c2ccc(NC(=O)c3ccc(F)cc3)cc2)n1,x,x,x,5.0,x
CN(C)Cc1c(C(=O)NN=C/C=C/c2ccccc2)nnn1-c1nonc1N,x,x,x,9.1,x
CC(=NNC(=O)CNC(=O)c1cccs1)c1ccc(Cl)c(Cl)c1,x,x,x,5.9,x
Cc1ccc(NCc2nnc(SCC(=O)Nc3ncc(C)s3)n2Cc2ccco2)c(C)c1,1.7,0.9,93.6*,4.3,2.5
CC(C)NC(=O)COc1ccc(/C=N/NS(=O)(=O)c2ccccc2)cc1,-2.7,-0.6,-5.9,x,2.0
COc1ccccc1N(CC(O)Cn1c2ccccc2c2ccccc21)S(=O)(=O)c1ccccc1 (stereo unspecified),4.9,3.5,56.5,7.2,7.5
O=C(Cc1ccc(NS(=O)(=O)c2ccc(Cl)c(Cl)c2)cc1)NCCN1CCOCC1,0.8,x,x,2.2,1.4
O=C(COc1ccc(Cl)cc1Cl)N/N=C/CCc1ccccc1,0.4,-1.5,75.2*,x,0.2
O=S(=O)(c1ccccc1)N1CCN=C1SCc1ccc(Cl)c(Cl)c1,1.4,-0.6,72.0*,6.9,3.1
COc1ccc(-c2sc3ccccc3c2-c2ccc(OCCN3CCCCC3)cc2)cc1,2.9,x,x,-10.8,9.8
NC(=O)c1cc2ccccc2oc1=NNC(=O)c1ccc(F)cc1,x,x,x,8.1,x
CC(SC1=NCCS1)C(=O)Nc1nnc(-c2ccc(Br)cc2)s1 (stereo unspecified),11.2,2.4,85.5*,2.1,1.1
COc1cc(NC(=O)CC(C)=NNC(=O)C(=O)NC2CCCCC2)c(OC)cc1Cl,x,x,x,4.6,x
Cc1ccc(Nc2cc(C)nn2-c2nc(C)cc(=O)[nH]2)cc1,190.0*,4.9,x,0.9,-2.6
CCOC(=O)NC(NCCc1ccccc1)(C(F)(F)F)C(F)(F)F,1.1,-0.4,70.5*,5.0,-3.7
COc1cccc(S(=O)(=O)NCc2ccc(C(=O)Nc3cccc(Cl)c3)cc2)c1,1.1,0.6,70.6*,4.0,-3.6
CCNc1nc(CC)nc2c1oc1ccccc12,2.2,4.3,12.4,0.1,2.0
COc1ccc(C)cc1NC(=O)c1cc2ccccc2o1,0.9,33.3*,71.2*,-4.0,4.0
OC(CN1CCN(Cc2ccccc2)CC1)Cn1c2ccccc2c2ccccc21 (stereo unspecified),-0.6,2.2,64.0,4.9,1.3
CCOc1cc(/C=C/C(=O)NCCc2ccc(S(N)(=O)=O)cc2)ccc1OCC(C)C,-0.1,19.0*,2.4,-9.5,-1.1
CCOc1ccc(NC(=O)Nc2cc(OCC(F)(F)F)cc(OCC(F)(F)F)c2)cc1,11.7,2.1,73.3*,0.8,-0.7
